Blank lines part the entries; values can stand above or below the compound they belong to.
What was measured:
human RXFP1 [1] = molecular target: T1, human RXFP1 (Homo sapiens, UniProt Q9HBX9); assay: HTRF cAMP assay in HEK293-RXFP1 cells; type: cell-based
T1 sequence (Q9HBX9 1-757): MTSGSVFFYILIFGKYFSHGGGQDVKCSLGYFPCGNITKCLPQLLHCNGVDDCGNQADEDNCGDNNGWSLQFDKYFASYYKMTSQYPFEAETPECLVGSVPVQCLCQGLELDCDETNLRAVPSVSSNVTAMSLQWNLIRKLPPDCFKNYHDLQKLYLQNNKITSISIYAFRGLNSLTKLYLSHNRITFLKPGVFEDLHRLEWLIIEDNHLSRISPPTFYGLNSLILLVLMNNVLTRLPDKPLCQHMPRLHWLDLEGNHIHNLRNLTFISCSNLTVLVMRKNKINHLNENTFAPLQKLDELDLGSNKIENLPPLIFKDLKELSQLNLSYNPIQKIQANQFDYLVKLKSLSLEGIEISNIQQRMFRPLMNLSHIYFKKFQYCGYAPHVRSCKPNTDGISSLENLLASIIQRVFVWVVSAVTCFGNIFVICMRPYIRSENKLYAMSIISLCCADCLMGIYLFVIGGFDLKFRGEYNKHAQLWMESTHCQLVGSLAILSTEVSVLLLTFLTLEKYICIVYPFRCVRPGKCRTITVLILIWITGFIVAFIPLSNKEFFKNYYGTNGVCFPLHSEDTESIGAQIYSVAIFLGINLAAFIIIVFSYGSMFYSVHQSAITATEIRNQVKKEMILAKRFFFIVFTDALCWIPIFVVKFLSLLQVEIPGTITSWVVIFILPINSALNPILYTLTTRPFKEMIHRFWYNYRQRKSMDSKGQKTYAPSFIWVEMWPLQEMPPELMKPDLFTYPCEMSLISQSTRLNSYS

human RXFP1 [2] = molecular target: T1, human RXFP1; assay: ELISA cAMP assay; type: cell-based; settings: 96-well; for efficacy: normalized to 57.5 μM forskolin as 100%
In short: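 HEK293T cells stably expressing human RXFP1 were grown in DMEM with 10% FBS, penicillin/streptomycin and 500 μg/mL geneticin. They were seeded at 16,000 cells/well and left overnight at 37 °C, 5% CO₂. PDE inhibitor Ro 20-1724 (417 μM addition solution in PBS+) was added, then test compound in DMSO, for 30 min at 37 °C. Cells were lysed and cAMP was quantified by ELISA. EC50 came from nonlinear regression of dose-response curves.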

[3] = molecular target: human relaxin family receptor 2 (RXFP2) (Homo sapiens, UniProt Q8WXD0); assay: HTRF cAMP selectivity assay in HEK293-RXFP2 cells; type: cell-based; settings: HEK293-RXFP1 vs HEK293-RXFP2
Sequence of human relaxin family receptor 2 (RXFP2) (Q8WXD0 whole entry): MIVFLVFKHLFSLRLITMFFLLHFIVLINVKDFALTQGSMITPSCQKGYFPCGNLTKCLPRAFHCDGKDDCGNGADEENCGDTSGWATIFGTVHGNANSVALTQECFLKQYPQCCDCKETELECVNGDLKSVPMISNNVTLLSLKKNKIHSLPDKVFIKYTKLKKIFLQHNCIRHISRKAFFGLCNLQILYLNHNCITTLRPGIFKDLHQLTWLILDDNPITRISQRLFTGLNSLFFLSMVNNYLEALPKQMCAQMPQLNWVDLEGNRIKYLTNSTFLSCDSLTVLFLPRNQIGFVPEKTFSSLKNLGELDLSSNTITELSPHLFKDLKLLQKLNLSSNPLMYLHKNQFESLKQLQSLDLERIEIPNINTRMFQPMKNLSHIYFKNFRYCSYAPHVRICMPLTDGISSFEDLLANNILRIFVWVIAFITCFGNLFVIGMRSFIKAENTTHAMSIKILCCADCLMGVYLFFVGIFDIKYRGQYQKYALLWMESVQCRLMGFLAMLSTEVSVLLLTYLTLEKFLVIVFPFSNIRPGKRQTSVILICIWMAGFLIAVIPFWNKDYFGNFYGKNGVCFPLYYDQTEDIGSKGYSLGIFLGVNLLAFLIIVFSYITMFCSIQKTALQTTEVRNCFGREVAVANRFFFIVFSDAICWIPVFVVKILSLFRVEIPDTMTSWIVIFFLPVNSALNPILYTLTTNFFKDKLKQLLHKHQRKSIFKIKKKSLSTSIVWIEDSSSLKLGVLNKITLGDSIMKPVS

[4] = molecular target: T2, vasopressin 1b receptor (V1b) (Homo sapiens, UniProt P47901); assay: HTRF cAMP counter screen in HEK293-V1b cells; type: cell-based
T2 sequence (P47901 1-424): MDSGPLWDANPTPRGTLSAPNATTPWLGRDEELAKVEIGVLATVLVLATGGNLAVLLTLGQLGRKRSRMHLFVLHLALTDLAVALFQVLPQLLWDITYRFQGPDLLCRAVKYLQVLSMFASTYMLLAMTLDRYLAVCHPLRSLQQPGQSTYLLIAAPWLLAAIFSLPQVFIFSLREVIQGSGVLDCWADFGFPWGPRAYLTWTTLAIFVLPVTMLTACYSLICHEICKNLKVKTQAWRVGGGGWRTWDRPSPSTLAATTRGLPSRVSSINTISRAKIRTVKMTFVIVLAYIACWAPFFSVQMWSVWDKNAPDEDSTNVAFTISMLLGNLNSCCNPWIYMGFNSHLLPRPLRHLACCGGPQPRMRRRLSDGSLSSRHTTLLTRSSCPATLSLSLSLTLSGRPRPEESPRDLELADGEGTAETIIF

[5] = molecular target: human relaxin family receptor 1 (RXFP1) (human) (UniProt Q9HBX9)

Sequence of Porcine relaxin (ligand) (P01348 25-182): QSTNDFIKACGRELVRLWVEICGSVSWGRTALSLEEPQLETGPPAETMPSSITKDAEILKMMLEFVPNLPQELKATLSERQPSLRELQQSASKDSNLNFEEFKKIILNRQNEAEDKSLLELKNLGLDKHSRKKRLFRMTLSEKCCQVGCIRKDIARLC

Compound: C=C[C@@]1(C)CC(=O)[C@]2(O)[C@@]3(C)[C@@H](O)CCC(C)(C)[C@@H]3[C@H](O)[C@H](OC(C)=O)[C@@]2(C)O1 [forskolin, reference compound]
EC50 (human RXFP1 [1]; EC50 (cAMP response), HEK293-RXFP1 cells, 384-well format): 164 nM
EC50 (human RXFP1 [1]; EC50 (cAMP response), HEK293-RXFP1 cells, 1,536-well format): 193 nM

Compound: relaxin
EC50 (human RXFP1 [1]; read-out: EC50 (cAMP response), HEK293-RXFP1 cells, 384-well format): 0.203 nM
EC50 (human RXFP1 [1]; read-out: EC50 (cAMP response), HEK293-RXFP1 cells, 1,536-well format): 0.494 nM
selectivity towards RXFP1 over RXFP2 [3]: > 30 fold
activity in HEK293-V1b counter screen [4]: no activity

Compound: Porcine relaxin (ligand)
EC50 of cAMP production (HTRF cAMP assay) in HEK293-RXFP1 cells, 384-well format [5]: 0.203 nM

Continued, values first:

EC50 (human RXFP1 [2]): 6200 nM
efficacy (human RXFP1 [2]): 60%
Compound: O=C(Nc1cccc(C(F)(F)F)c1)c1ccccc1NC(=O)C1CCCCC1 [MLS000579461]

EC50 (human RXFP1 [2]): 2900 nM
efficacy (human RXFP1 [2]): 80%
Compound: O=C(Nc1ccccc1C(=O)Nc1ccccc1C(=O)NCc1ccco1)c1ccco1 [MLS000088899]

Source: paper PMC4804196 (Journal of biomolecular screening, 2012)
